The list is not random: actives were taken first. Their share in the collection is about 2.1%.
TbHK1 inh: T. brucei hexokinase 1 inhibition; recombinant TbHK1, G6PDH-coupled NADH A340; inhibition, % at 10 µM; 220,000 compounds, 0.11% hits; AID 1430;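 active = inhibition of 50% or more in the single-dose primary screen; inactive = inhibition below 50%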
Runt-SMMHC FRET: Runt domain-CBFb-SMMHC interaction inhibition | Cerulean-Runt/Venus-CBFb-SMMHC FRET ratio 530/480, 1 h | inhibition, % at 20 µM | 220,000 compounds, 0.74% hits;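 active = mean inhibition across duplicate retests at 20 µM reaching about 50%, limit read from the data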;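 note: 0% = DMSO wells and 100% = wells with excess untagged CBFb-SMMHC; inhibitors lower the FRET ratio by blocking Runt binding to CBFb-SMMHC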
Hck Nef HTS: inhibitors of human Hck kinase activated by Nef. P08631. Recombinant Hck-YEEI plus Nef, Z-Lyte FRET kinase assay. inhibition, % at 20 µM. 220,000 compounds, 0.68% hits. AID 463187;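 active = Hck-Nef kinase inhibition above about 50%, limit read from the data; inactive = inhibition below that limit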;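 note: 0% = DMSO with Hck plus Nef and 100% = Hck alone without Nef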
Runt-CBFb FRET: blocks binding of human RUNX1 Runt domain to CBFb; 220,000 compounds, 0.46% hits; inhibition, % at 20 µM; AID 1496; Q01196+Q13951; Cerulean-Runt/Venus-CBFb FRET ratio 530/480, 1 h;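 active = inhibition over about 50% at 20 µM in the single-dose screen, limit read from the data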;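 note: 0% = DMSO wells and 100% = excess unlabeled CBFb competitor control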
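Assay system: Cerulean-tagged RUNX1 Runt domain (FRET donor) fusion protein / Amount: 100 nM each of Venus-CBFb and Cerulean-Runt domain / Medium: Tris buffer pH 7.5 with salts and BSA / Also added: Venus-CBFb 100 nM / Schedule: 1 h complex formation plus 1 h compound treatment, room temperature / Signal: FRET fluorescence / Read-out: loss of energy transfer signal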
RanGTP-Impb inh: inhibitors of RanGTP-importin-beta interaction, primary screen, biochemical, FRET, CFP-Ran, YFP-importin-beta, homogeneous; cell-free CFP-Ran/YFP-importin-beta FRET ratio; inhibition, % (no concentration beside the values); 300,000 compounds, 1.1% hits; AID 2216;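 active = more than half of the replicate wells show a fall in the fluorescence ratio signal beyond about 16%, limit read from the data, passing the limit was not always enough; inconclusive = exactly half of the replicate wells pass the set limit; inactive = fewer than half of replicates pass the limit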;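 note: 0% = DMSO wells and 100% = Ran loaded with GDP instead of GTP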
p97 inhibitor: human p97 ATPase inhibition. P55072. 220,000 compounds, 0.42% hits. recombinant p97 ATPase, Kinase-Glo ATP luminescence, 3 h. inhibition, % at 8 µM; in the data active = inhibition above about 15%;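 note: 0% = DMSO vehicle and 100% = wells lacking enzyme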
Target sequence (P55072 whole entry, looked up): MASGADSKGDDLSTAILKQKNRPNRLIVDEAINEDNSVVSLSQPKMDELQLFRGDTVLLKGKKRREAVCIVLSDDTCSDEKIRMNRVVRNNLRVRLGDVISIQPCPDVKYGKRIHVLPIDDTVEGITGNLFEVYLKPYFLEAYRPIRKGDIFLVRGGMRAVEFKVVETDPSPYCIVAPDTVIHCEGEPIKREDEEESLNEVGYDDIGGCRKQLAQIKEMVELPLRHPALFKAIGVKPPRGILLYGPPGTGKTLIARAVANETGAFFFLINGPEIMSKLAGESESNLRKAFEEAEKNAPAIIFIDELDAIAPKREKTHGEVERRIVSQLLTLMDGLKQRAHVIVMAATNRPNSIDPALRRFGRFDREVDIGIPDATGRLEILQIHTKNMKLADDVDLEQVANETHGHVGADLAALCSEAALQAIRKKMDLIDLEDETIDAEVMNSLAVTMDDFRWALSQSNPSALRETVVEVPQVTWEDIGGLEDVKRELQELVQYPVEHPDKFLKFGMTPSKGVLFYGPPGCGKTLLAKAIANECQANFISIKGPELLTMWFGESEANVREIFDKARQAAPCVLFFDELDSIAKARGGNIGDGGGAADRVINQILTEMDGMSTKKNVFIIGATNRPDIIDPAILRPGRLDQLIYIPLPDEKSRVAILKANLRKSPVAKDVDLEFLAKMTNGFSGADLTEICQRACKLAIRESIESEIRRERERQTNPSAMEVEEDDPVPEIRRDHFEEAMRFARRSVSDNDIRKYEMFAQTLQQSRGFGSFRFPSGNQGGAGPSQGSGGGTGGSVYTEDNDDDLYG
* hit, by the source's call.

COc1ccc(CC(=O)NCC(=O)Nc2ccccc2Br)cc1 was read as RanGTP-Impb inh -6.
`CCN1CCN(c2nc3ccccn3c(=O)c2C=O)CC1` gave RanGTP-Impb inh 110*.
For O=c1cc(-c2ccccc2)oc2cc(OCc3ccccc3)cc(O)c12 the results were TbHK1 inh 11, Runt-SMMHC FRET 3, Hck Nef HTS 18, Runt-CBFb FRET 1, RanGTP-Impb inh -4 and p97 inhibitor -1.
For Cc1cc(=O)[nH]c(SCC(=O)NC2CCCCC2)n1 the results were RanGTP-Impb inh -1.
`N#C/C(=C\c1c(N2CCCCC2)nc2ccccn2c1=O)C(=O)NC1CCS(=O)(=O)C1` (stereo unspecified) gave TbHK1 inh 22, Runt-SMMHC FRET 81*, Hck Nef HTS 8, Runt-CBFb FRET 4, RanGTP-Impb inh 80* and p97 inhibitor 3.
O=C/C=C/c1coc2ccc3ccccc3c2c1=O was read as TbHK1 inh -27, Runt-SMMHC FRET -4, Hck Nef HTS -21, Runt-CBFb FRET 1, RanGTP-Impb inh 1 and p97 inhibitor 8.
`CCCN(CCC)CCNC(=S)Nc1ccc2nc3n(c(=O)c2c1)CCCCC3` gave TbHK1 inh -11, Runt-SMMHC FRET -2, Hck Nef HTS 22, Runt-CBFb FRET 2, RanGTP-Impb inh -2 and p97 inhibitor -1.
Cc1onc(-c2c(F)cccc2Cl)c1C(=O)Nc1sc2c(c1C(N)=O)CCC2 was read as TbHK1 inh 7, Runt-SMMHC FRET 1, Hck Nef HTS -1, Runt-CBFb FRET 3, RanGTP-Impb inh 61* and p97 inhibitor 0.
Screening CC1(C)CC(=O)C2=C(C1)Nc1ccccc1NC2 returned TbHK1 inh -37, Runt-SMMHC FRET 87*, Hck Nef HTS 25, Runt-CBFb FRET -28, RanGTP-Impb inh -10 and p97 inhibitor -1.
For COc1ccc(N=c2oc3cc(O)ccc3cc2C(=O)NCC2CCCO2)c(OC)c1 (stereo unspecified) the results were TbHK1 inh -6, Runt-SMMHC FRET 41, Hck Nef HTS 22, Runt-CBFb FRET 11, RanGTP-Impb inh 176* and p97 inhibitor 2.
O=C(Nc1cccc(Cl)c1)c1cc2c(=O)n3ccccc3nc2s1 was read as RanGTP-Impb inh 91*.
For Cc1snc(SCC(=O)c2ccc([N+](=O)[O-])cc2)c1C#N the results were TbHK1 inh -2, Runt-SMMHC FRET 60*, Hck Nef HTS -56, Runt-CBFb FRET 21 and p97 inhibitor 6.
For Cc1ccc(S(=O)(=O)C(C#N)c2nc3ccccc3nc2N2CCCC2)cc1 (stereo unspecified) the results were TbHK1 inh -3, Runt-SMMHC FRET -104, Hck Nef HTS 7, Runt-CBFb FRET -22, RanGTP-Impb inh -1 and p97 inhibitor 20*.
Screening Cc1cccc(C)c1-n1c(C)nn(-c2ncc(C(F)(F)F)cc2Cl)c1=O returned TbHK1 inh -2, Runt-SMMHC FRET 3, Hck Nef HTS 3, Runt-CBFb FRET -2, RanGTP-Impb inh 4 and p97 inhibitor 1.
Screening O=c1oc2c(CN3CCCCC3)c(O)ccc2cc1-c1nc2ccccc2[nH]1 returned Runt-SMMHC FRET 57* and Runt-CBFb FRET 18.
`COc1ccc(-c2cnnn2-c2ccc(NC(=O)c3ccc(S(=O)(=O)N4CCCCC4)cc3)cc2)cc1` gave TbHK1 inh -5, Runt-SMMHC FRET 6, Hck Nef HTS -7, Runt-CBFb FRET -1, RanGTP-Impb inh 3 and p97 inhibitor -7.
`CSCCC(NC(=O)c1ccccc1C)C(=O)O` (stereo unspecified) gave TbHK1 inh -5, Runt-SMMHC FRET 0, Hck Nef HTS 13, Runt-CBFb FRET -2, RanGTP-Impb inh 1 and p97 inhibitor 1.
CC(=O)Oc1ccc(N2C(=O)C3C4C=CC(CC4)C3C2=O)cc1[N+](=O)[O-] (stereo unspecified) was read as TbHK1 inh -4, Runt-SMMHC FRET -4, Hck Nef HTS -4, Runt-CBFb FRET 3, RanGTP-Impb inh 3 and p97 inhibitor 5.
For O=C(c1nc2ccccn2c1CN1CCCC(O)C1)N1CCN(C2CCCCC2)CC1 (stereo unspecified) the results were RanGTP-Impb inh 103*.
CCOC(=O)N1CCN(C(=O)C2CCN(S(=O)(=O)N3CCC4(CC3)OCCO4)CC2)CC1 was read as RanGTP-Impb inh -2.
CC(C)Cc1ccc(/C=C/C(=O)N2CCOCC2)cc1 was read as TbHK1 inh -5, Runt-SMMHC FRET -1, Hck Nef HTS 16, Runt-CBFb FRET -5, RanGTP-Impb inh 18* and p97 inhibitor 0.
Screening O=C1COc2ccc(-c3csc(NCC4CCCO4)n3)cc2N1 (stereo unspecified) returned TbHK1 inh -4, Runt-SMMHC FRET 4, Hck Nef HTS 25, Runt-CBFb FRET 6, RanGTP-Impb inh 4 and p97 inhibitor 5.
`CN1CC(=O)N(CC(=O)Nc2cc(Cl)cc(Cl)c2)C1=O` gave TbHK1 inh 0, Runt-SMMHC FRET -1, Hck Nef HTS 3, Runt-CBFb FRET 1, RanGTP-Impb inh -5 and p97 inhibitor 5.
Screening CC(=O)c1cc2c(cc1N/C(=N/S(=O)(=O)c1ccc(C)cc1)c1ccc(Cl)cc1)OCO2 returned TbHK1 inh 25, Runt-SMMHC FRET -2, Hck Nef HTS -2, Runt-CBFb FRET -1, RanGTP-Impb inh 6 and p97 inhibitor -5.
`COCCN(C(=O)c1cc(-c2ccncc2)nc2ccccc12)c1c(N)n(CC(C)C)c(=O)[nH]c1=O` gave RanGTP-Impb inh 2.
Cc1ccc(C2C3=C(CC(C)(C)CC3=O)N(CCN3CCOCC3)C3=C2C(=O)CC(C)(C)C3)cc1 was read as TbHK1 inh -17, Runt-SMMHC FRET 79*, Hck Nef HTS 38, Runt-CBFb FRET 10, RanGTP-Impb inh 125* and p97 inhibitor -2.
Screening CCCCn1nc(NC(=O)CC(C)C)c2cc3cc(OC)ccc3nc21 returned RanGTP-Impb inh 84*.
Screening Cc1ccc(C)n1-c1ccc(N2CCOCC2)c(Br)c1 returned TbHK1 inh -3, Runt-SMMHC FRET 2, Hck Nef HTS 1, Runt-CBFb FRET 3, RanGTP-Impb inh 8 and p97 inhibitor 0.
Screening CCOC(=O)c1ccc(N2C(=O)c3n[nH]c(C)c3C2c2cccnc2)cc1 (stereo unspecified) returned TbHK1 inh 3, Runt-SMMHC FRET 4, Hck Nef HTS -1, Runt-CBFb FRET 0, RanGTP-Impb inh 0 and p97 inhibitor 6.
`O=C(COC(=O)c1cccs1)NCc1ccco1` gave Runt-SMMHC FRET 3, Runt-CBFb FRET -1 and RanGTP-Impb inh -2.
